Assay results reported in ChEMBL document CHEMBL4814043, “Optimization of a urea-containing series of nicotinamide phosphoribosyltransferase (NAMPT) activators” (Bioorg Med Chem Lett, 2021).
≈ marks a conversion by molar mass, not a printed value. Calls of active or inactive are those of the source. No cut-off for these calls is given here.

Assays:
[1] = Cmax in mouse at 10 mg/kg, po; format: ADME, organism-based; set-up: route oral, dose 10 mg/kg; conditions: in vivo
[2] = AUC in mouse at 10 mg/kg, po; format: ADME, organism-based; set-up: dose 10 mg/kg; conditions: in vivo
[3] = Plasma clearance in mouse at 1 mg/kg, iv; format: ADME, organism-based
[4] = biological target: T1, Nicotinamide phosphoribosyltransferase (Homo sapiens, UniProt P43490); assay: Activation of human NAMPT
Target sequence in this assay (P43490 whole entry): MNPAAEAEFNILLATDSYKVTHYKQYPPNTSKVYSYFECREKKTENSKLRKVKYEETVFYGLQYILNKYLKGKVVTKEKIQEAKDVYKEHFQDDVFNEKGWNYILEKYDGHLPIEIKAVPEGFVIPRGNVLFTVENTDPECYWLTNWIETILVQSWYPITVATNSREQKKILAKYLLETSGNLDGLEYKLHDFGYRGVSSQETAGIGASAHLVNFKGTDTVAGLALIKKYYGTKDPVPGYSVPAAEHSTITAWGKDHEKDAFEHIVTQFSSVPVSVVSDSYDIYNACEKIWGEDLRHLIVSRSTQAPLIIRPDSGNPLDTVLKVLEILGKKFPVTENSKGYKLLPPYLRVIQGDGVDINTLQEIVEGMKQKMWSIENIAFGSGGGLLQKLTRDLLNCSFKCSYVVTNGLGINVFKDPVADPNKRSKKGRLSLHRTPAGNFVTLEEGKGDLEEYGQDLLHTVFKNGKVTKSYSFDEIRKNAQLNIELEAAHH

[5] = Oral bioavailability in mouse at 10 mg/kg; format: ADME, organism-based; conditions: in vivo
[6] = Half life in mouse at 10 mg/kg, po; format: ADME, organism-based; conditions: in vivo
[7] = Volume of distribution in mouse at 1 mg/kg, iv; format: ADME, organism-based; conditions: in vivo
[8] = 1-Octanol/PBS buffer distribution coefficient, log D of the compound at pH 7.4; format: physicochemical
How it was run: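 Partitioning measured between 1-octanol and phosphate-buffered saline at pH 7.4.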

CYP2C9 = CYP2C9 (Homo sapiens, UniProt P11712); assay: Inhibition of CYP2C9 (unknown origin) at 10 uM measured after 10 mins; format: ADME
CYP2C9, sequence (P11712 whole entry, canonical isoform): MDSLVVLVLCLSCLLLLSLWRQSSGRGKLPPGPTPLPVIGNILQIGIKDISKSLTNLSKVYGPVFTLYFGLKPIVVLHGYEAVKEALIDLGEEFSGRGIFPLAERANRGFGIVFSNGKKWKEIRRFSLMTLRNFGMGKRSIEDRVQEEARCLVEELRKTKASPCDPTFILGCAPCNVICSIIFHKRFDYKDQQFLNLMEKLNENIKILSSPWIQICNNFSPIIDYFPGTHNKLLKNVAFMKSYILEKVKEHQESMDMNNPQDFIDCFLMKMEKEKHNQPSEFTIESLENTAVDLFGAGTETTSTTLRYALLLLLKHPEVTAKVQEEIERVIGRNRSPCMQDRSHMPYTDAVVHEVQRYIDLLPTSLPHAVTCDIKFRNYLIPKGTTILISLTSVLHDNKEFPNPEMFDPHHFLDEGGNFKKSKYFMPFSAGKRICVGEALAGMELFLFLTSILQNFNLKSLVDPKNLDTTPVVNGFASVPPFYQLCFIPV
How it was run: (§1)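 Each CYP isoform (1A2, 2C9, 2D6, 3A4) reacted with compound at 10 µM for 10 min; value reported as percent inhibition.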

CYP2D6 = CYP2D6 (Homo sapiens, UniProt P10635); assay: Inhibition of CYP2D6 (unknown origin) at 10 uM measured after 10 mins; format: ADME; how it was run: as §1
CYP2D6, sequence (P10635 whole entry): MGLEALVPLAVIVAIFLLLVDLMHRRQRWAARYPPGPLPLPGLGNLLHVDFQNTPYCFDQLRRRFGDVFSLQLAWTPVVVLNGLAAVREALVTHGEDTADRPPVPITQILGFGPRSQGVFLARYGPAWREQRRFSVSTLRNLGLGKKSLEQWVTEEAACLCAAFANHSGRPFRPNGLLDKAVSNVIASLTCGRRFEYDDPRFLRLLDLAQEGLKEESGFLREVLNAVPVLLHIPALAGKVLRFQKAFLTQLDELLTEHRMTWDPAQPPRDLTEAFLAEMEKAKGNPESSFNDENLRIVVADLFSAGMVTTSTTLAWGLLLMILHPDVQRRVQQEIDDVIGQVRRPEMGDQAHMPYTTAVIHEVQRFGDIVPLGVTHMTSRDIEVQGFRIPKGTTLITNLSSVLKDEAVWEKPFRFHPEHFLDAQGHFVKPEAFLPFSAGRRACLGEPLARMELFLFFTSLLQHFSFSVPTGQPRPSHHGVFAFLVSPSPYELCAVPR

[9] = Solubility of compound at pH 6.8; format: physicochemical; conditions: buffer
[10] = Permeability of compound at pH 5 by PAMPA assay; format: ADME; conditions: read-out: permeability
[11] = biological target: T1, Nicotinamide phosphoribosyltransferase; assay: Activation of NAMPT in human A549 cells assessed as increase in NMN level at 10 uM incubated for 4 hrs by LC-MS/MS analysis; format: cell-based; conditions: filed as activator
How it was run: (§2)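 A549 cells exposed to 10 µM compound or DMSO vehicle for 4 hr, then harvested; NMN and NAD+ quantified by LC-MS/MS and normalized to cell protein; significance vs. vehicle control by P value.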
Target sequence in this assay (P43490 whole entry, looked up): as the sequence (P43490 whole entry) above

[12] = Solubility of compound at pH 1.2; format: physicochemical; conditions: buffer
[13] = Metabolic stability in mouse liver microsomes assessed as parent compound remaining at 1 uM measured after 30 mins; format: ADME, Microsome; conditions: read-out: Stabilty
How it was run: (§3)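 Compound at 1 µM incubated with human or mouse microsomes for 30 min; read-out is percent parent remaining.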

CYP3A4 = CYP3A4 (Homo sapiens, UniProt P08684); assay: Inhibition of CYP3A4 (unknown origin) at 10 uM measured after 10 mins; format: ADME; how it was run: as §1
CYP3A4, sequence (P08684 whole entry): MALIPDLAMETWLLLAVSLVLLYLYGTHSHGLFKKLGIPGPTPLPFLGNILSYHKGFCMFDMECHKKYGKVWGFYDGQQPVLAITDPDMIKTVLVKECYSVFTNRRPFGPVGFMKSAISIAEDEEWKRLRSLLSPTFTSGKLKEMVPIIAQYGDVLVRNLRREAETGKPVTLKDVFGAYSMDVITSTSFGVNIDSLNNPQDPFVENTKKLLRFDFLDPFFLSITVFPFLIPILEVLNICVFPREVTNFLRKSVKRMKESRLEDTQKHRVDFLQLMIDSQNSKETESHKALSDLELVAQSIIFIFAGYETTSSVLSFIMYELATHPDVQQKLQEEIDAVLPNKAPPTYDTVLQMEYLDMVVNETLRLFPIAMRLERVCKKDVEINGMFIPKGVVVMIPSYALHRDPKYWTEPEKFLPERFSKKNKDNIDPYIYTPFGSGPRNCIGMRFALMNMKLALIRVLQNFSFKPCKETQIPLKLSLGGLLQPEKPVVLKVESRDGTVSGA

[14] = biological target: T1, Nicotinamide phosphoribosyltransferase; assay: Activation of NAMPT in human A549 cells assessed as increase in NAD+ level at 10 uM incubated for 4 hrs by LC-MS/MS analysis; format: cell-based; conditions: filed as activator; how it was run: as §2
Target sequence in this assay (P43490 whole entry, looked up): as the sequence (P43490 whole entry) above

[15] = Metabolic stability in human liver microsomes assessed as parent compound remaining at 1 uM measured after 30 mins; format: ADME, Microsome; conditions: read-out: Stabilty; how it was run: as §3
[16] = Permeability of compound at pH 7.4 by PAMPA assay; format: ADME; conditions: read-out: permeability
CYP1A2 = biological target: T2, CYP1A2 (Homo sapiens, UniProt P05177); assay: Inhibition of CYP1A2 (unknown origin) at 10 uM measured after 10 mins; format: ADME; how it was run: as §1
T2 sequence (P05177 whole entry): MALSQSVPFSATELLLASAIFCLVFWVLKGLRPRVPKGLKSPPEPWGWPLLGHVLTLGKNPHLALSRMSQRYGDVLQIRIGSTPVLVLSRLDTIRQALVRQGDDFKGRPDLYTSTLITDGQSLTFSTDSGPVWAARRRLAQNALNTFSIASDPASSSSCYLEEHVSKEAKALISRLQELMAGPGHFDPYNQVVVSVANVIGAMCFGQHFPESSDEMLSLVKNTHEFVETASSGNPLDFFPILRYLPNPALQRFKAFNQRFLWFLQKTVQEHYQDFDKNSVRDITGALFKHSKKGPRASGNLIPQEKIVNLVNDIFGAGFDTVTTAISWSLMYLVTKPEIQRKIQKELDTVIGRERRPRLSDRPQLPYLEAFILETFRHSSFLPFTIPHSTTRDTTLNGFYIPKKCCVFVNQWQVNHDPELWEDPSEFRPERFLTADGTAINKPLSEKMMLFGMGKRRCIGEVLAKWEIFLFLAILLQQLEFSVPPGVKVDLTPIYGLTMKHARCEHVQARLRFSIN

In the case of `O=C(NCc1ccncc1)Nc1ccc(S(=O)(=O)N2CCc3ccccc3C2)cc1`, the Cmax [1] is reported as 7860 ng/mL, the AUC [2] is reported as 4270 ng·h/mL and the clearance [3] is reported as 20 mL/min/kg. It also gave an EC50 [4] of 0.142 µM, a bioavailability [5] of 47% and a half-life [6] of 1 h. It also gave a Vd [7] of 0.6 L/kg.
`O=C(NCc1cn[nH]c1)Nc1ccc(S(=O)(=O)c2ccccc2)cc1` showed a Cmax [1] of 2230 ng/mL, an AUC [2] of 9340 ng·h/mL and a clearance [3] of 8 mL/min/kg. For the same compound, the EC50 [4] was 0.028 µM, the bioavailability [5] was 45% and the half-life [6] was 2.5 h. It also gave a Vd [7] of 1.12 L/kg.
For `CCOC(=O)c1ccc(N(C)C(=O)NCc2ccncc2)cc1`, the EC50 [4] was greater than 100 µM.
Work on `CCOC(=O)c1ccc(CC(=O)NCc2ccncc2)cc1` yielded an EC50 [4] greater than 100 µM.
Work on `CCOC(=O)c1ccc(NC(=O)N(C)Cc2ccncc2)cc1` yielded an EC50 [4] greater than 100 µM.
For `O=C(NCc1ccncc1)Nc1ccc(S(=O)(=O)Nc2ccccc2)cc1`, the EC50 [4] was 0.41 µM.
Compound `CCOC(=O)c1ccc(NC(=O)OCc2ccncc2)cc1` has an EC50 [4] of 10.8 µM.
Work on `CCOC(=O)c1ccc(NC(=O)NCc2ccncn2)cc1` yielded an EC50 [4] of 13.6 µM.
`CCOC(=O)c1ccc(NC(=O)NCc2ccccc2)cc1` gave an EC50 [4] of 1.37 µM.
For `CCOC(=O)c1ccc(NC(=O)NCc2c[nH]nn2)cc1`, the EC50 [4] was 7.75 µM.
In the case of `O=C(NCc1cnco1)Nc1ccc(S(=O)(=O)c2ccccc2)cc1`, the EC50 [4] is reported as 0.077 µM.
`O=C(NCc1ccncc1)Nc1ccc(S(=O)(=O)N2CC3CCC(C2)O3)cc1` showed an EC50 [4] of 0.279 µM.
With `CNS(=O)(=O)c1ccc(NC(=O)NCc2ccncc2)cc1` the EC50 [4] was 3.23 µM.
In the case of `CCOC(=O)c1ccc(NC(=O)NC(C)c2ccncc2)cc1` (stereo not given), the EC50 [4] is reported as 2.28 µM.
With `O=C(NCc1ccncc1)Nc1ccc(S(=O)(=O)c2ccc(Cl)cc2)cc1` the EC50 [4] was 0.126 µM.
For `O=C(NCc1cn[nH]c1)Nc1ccc(S(=O)(=O)c2ccc(Cl)cc2)cc1`, the logD [8] was 3.1, the inhibition at 10 min, 10 µM (CYP2C9) was 96% and the inhibition at 10 min, 10 µM (CYP2D6) was 95%. For the same compound, the Cmax [1] was 9550 ng/mL, the solubility [9] was 8.5 µg/mL (≈ 21.7 µM) and the AUC [2] was 54500 ng·h/mL. It also gave a clearance [3] of 3 mL/min/kg, a Papp [10] of less than 0.01 ×10⁻⁶ cm/s and an EC50 [4] of 0.023 µM. For the same compound, the Activity [11] was “Active”, the solubility [12] was 110 µg/mL (≈ 281 µM) and the remaining at 0.5 h, 1 µM [13] was 18%. The inhibition at 10 min, 10 µM (CYP3A4) was 0%, the Activity [14] was “Active” and the bioavailability [5] was 80%. It also gave a remaining at 0.5 h, 1 µM [15] of 87%, a half-life [6] of 3.2 h and a Papp [16] of 0.04 ×10⁻⁶ cm/s. The Vd [7] was 0.61 L/kg and the inhibition at 10 min, 10 µM (CYP1A2) was 65%.
For `CCOC(=O)c1ccc(N/C(=N\C#N)NCc2ccncc2)cc1`, the EC50 [4] was 41.4 µM.
In the case of `CN(Cc1ccccc1)S(=O)(=O)c1ccc(NC(=O)NCc2ccncc2)cc1`, the Cmax [1] is reported as 4950 ng/mL, the AUC [2] is reported as 4510 ng·h/mL and the clearance [3] is reported as 43 mL/min/kg. For the same compound, the bioavailability [5] was greater than 100%, the half-life [6] was 0.6 h and the Vd [7] was 1.37 L/kg.
For `CCOC(=O)c1ccc(NC(=S)NCc2ccncc2)cc1`, the EC50 [4] was 9.77 µM.
Work on `CCOC(=O)c1ccc(NC(=O)NCc2cc[nH]n2)cc1` yielded an EC50 [4] of 69 µM.
`CCOC(=O)c1ccc(NC(=O)NCc2cocn2)cc1` showed an EC50 [4] of 27.6 µM.
For `CCOC(=O)c1ccc(NC(=O)CCc2ccncc2)cc1`, the EC50 [4] was 15.9 µM.
`O=C(NCc1ccncc1)Nc1ccc(S(=O)(=O)NCc2ccccc2)cc1` gave an EC50 [4] of 0.102 µM.
With `CCOC(=O)c1ccc(NC(=O)NCc2cn[nH]c2)cc1` the EC50 [4] was 1.85 µM.
`CN(C1CCCC1)S(=O)(=O)c1ccc(NC(=O)NCc2ccncc2)cc1` showed an EC50 [4] of 0.123 µM.
Work on `O=C(NCc1ccncc1)Nc1ccc(S(=O)(=O)c2ccccc2)cc1` yielded an EC50 [4] of 0.085 µM.
Work on `O=C(NCc1cnco1)Nc1ccc(S(=O)(=O)c2cccc(OC(F)(F)F)c2)cc1` yielded a Cmax [1] of 15300 ng/mL, an AUC [2] of 45200 ng·h/mL and a clearance [3] of 4 mL/min/kg. For the same compound, the bioavailability [5] was greater than 100%, the half-life [6] was 2.3 h and the Vd [7] was 0.58 L/kg.
`CCOC(=O)c1ccc(NC(=O)NCc2ccnnc2)cc1` gave an EC50 [4] greater than 100 µM.
Work on `CN(C)S(=O)(=O)c1ccc(NC(=O)NCc2ccncc2)cc1` yielded an EC50 [4] of 3.11 µM.
